Measured values as given in paper PMC5339005 (International Journal of Nanomedicine, 2017).
Structures can show the parent of a compound that is named as a salt. Square brackets hold non-standard residues; d marks the D form. Peptide text beside a SMILES is read from it. Sar = CNCC(=O)O

Columns and labels:
HCEpiC [1] = test: Flow cytometry uptake mechanism with endocytic inhibitors, HCEpiC; type: cell-based, human; settings: inhibitor pre-incubated 30 min, nanocomposites 4 h
In short: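 HCEpiC were seeded at 10^5 cells/well in 12-well plates and grown 6 days, with medium refreshed every 2 days. FITC-labeled nanocomposites (2 μg/mL FITC) were then added for 4 h at 37°C. Cells were rinsed twice with cold DPBS, trypsinized, resuspended at 5×10^5–1×10^6 cells/mL and read by flow cytometry at 495/525 nm. Untreated cells served as control; n=3.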

ARPE-19 cells [2] = test: Flow cytometry uptake mechanism with endocytic inhibitors, ARPE-19; type: cell-based; settings: inhibitor pre-incubated 30 min, nanocomposites 4 h
In short: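 ARPE-19 cells were seeded at 10^5 cells/well in 12-well plates and grown 5 days, with one medium change. FITC-labeled nanocomposites (4 μg/mL FITC) were then added for 4 h at 37°C in serum-free medium. Cells were rinsed with cold PBS, trypsinized and read by flow cytometry at 495/525 nm. Untreated cells served as control; n=3.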

HCEpiC [3] = test: Cellular uptake, inverted fluorescence microscope, HCEpiC; type: cell-based, human; settings: 2 μg/mL FITC, 37°C, 1, 2 and 4 h
In short: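 HCEpiC were grown in poly-L-lysine-coated flasks (2 μg/cm2) in serum-free corneal epithelial medium with growth supplement, under 5% CO2 at 37°C. They were seeded at 5×10^4 cells/well in 24-well plates and grown 6 days, with medium refreshed every 2 days. Cells were exposed for 1, 2 and 4 h at 37°C to FITC-labeled test nanocomposites, free FITC or polymer–FITC control solution, at 2 μg/mL FITC. They were washed three times with DPBS and imaged by inverted fluorescence microscopy.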

ARPE-19 cells [4] = test: Cellular uptake, inverted fluorescence microscope, ARPE-19; type: cell-based; settings: ARPE-19, 4 μg/mL FITC, 37°C, 1, 2 and 4 h
In short: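 ARPE-19 cells were grown in DMEM/F-12 with 10% FBS under 5% CO2 at 37°C. They were seeded at 5×10^4 cells/well in 24-well plates and grown 2 days. Cells were exposed for 1, 2 and 4 h at 37°C to FITC-labeled test nanocomposites, free FITC or polymer–FITC control solution (3.8×10−4% or 0.008% w/v polymer), at 4 μg/mL FITC. They were washed three times with PBS and imaged by inverted fluorescence microscopy.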

HCEpiC and ARPE-19 cells = test: Gly-Sar cell viability by MTT assay; type: cell-based; settings: even at 10 mM; cells not stated at the place (Figure S6)
[5] = In vitro drug release, dynamic dialysis method; type: physicochemical; settings: PBS pH 7.4, within 2 h
In short: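 Free drug solution or drug-loaded nanosheet suspension (1 mL, 50 μg drug) was placed in a dialysis bag (MWCO 8–14 kDa) in PBS pH 7.4 at 35°C±0.5°C, shaken at 400 rpm. Samples of 0.5 mL were taken at 10–720 min, filtered through 0.22 μm and replaced with fresh PBS. Drug was quantified by HPLC.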

Compound	Effect of inhibitor on cellular uptake of FITC-labeled nanocomposites vs control (HCEpiC [1])	Effect of inhibitor on cellular uptake of FITC-labeled nanocomposites vs control (ARPE-19 cells [2])	other results
C[C@@H]1[C@H](O)[C@@H](C)/C=C/C=C/CC/C=C/C=C/C=C/C=C/C(O[C@H]2O[C@H](C)[C@@H](O)[C@H](N)[C@@H]2O)CC2O[C@](O)(CC(O)C(O)CCC(O)CC(O)CC(O)CC(=O)O[C@H]1C)CC(O)C2C(=O)O (stereo partly shown) [Nystatin, nystatin]	no significant influence	no significant influence	
O=C1OC2(c3ccc(O)cc3Oc3cc(O)ccc32)c2ccc(N=C=S)cc21 [free FITC, fluorescein isothiocyanate (FITC) isomer I]			Fluorescence of cells (cellular uptake) (HCEpiC [3]): negligible fluorescence; Fluorescence of cells (cellular uptake) (ARPE-19 cells [4]): negligible fluorescence
O=c1c(-c2ccc(O)cc2)coc2cc(O)cc(O)c12 [genistein]	no significant influence	no significant influence	
CN(CC(=O)O)C(=O)CN [Gly-Sar] (H-Gly-[Sar]-OH)			Cytotoxicity (cell viability by MTT) (HCEpiC and ARPE-19 cells): no cytotoxicity
OC[C@H]1O[C@@](CO)(O[C@H]2O[C@H](CO)[C@@H](O)[C@H](O)[C@H]2O)[C@@H](O)[C@@H]1O [hypertonic sucrose, sucrose]	significantly decreased	significantly decreased	
[N-]=[N+]=[N-].[Na+] [sodium azide]	decreased	decreased	
CN(C)CCCN1c2ccccc2Sc2ccc(Cl)cc21 [chlorpromazine, chlorpromazine hydrochloride]	significantly decreased	significantly decreased	
N=C(N)NC(=O)c1nc(Cl)c(N)nc1N [amiloride]	no effect	no effect	
O=C([O-])c1cc(=O)c2c3nc4ccccc4oc-3cc(=O)c2[nH]1.[Na+] [PRN solution, Pirenoxine sodium]			Cumulative release of PRN [5]: ~ 100%
